Source: PMC9134932 (CNS Oncology, 2022)
Several values for one entry are separate records, joined by “and”; a condition that tells them apart may be missing. Equal entries are not always repeated. Where two headings read alike, the source gives them in different places. Marks after values point to notes of the source that are not given here.

Assays:
[1] = no reference given, cited from earlier work
[2] = tested on: genetically engineered murine models of gliomas; conditions: p < 0.01; cited from earlier work
[3] = tested on: established intracerebral melanoma; conditions: versus 0% of vehicle control mice (p = 0.0076); cited from earlier work
[4] = tested on: patients with recurrent malignant glioma; assay: Phase I dose escalation; type: in vivo, human
Summary of the method: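 Dose assignment used accelerated titration, then 3 + 3. Planned levels were 1, 2, 4, 8 and 16 mg/kg, given BID on Mon/Wed/Fri for 2 weeks per 28-day cycle, as an oral suspension. Toxicity was assessed at baseline and before each cycle, graded by CTCAE v4.0. Dose was held for grade II toxicity and cut by 30% or one level for grade III. DSMB approval was required before each cohort change.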

[5] = tested on: immune modulatory effects; conditions: cited from earlier work
[6] = i.v. 40 mg/kg, no reference given, cited from earlier work
[7] = tested on: PBMCs; assay: Immune monitoring of patient PBMCs; type: in vivo, human; conditions: for Th1 to Th2 ratio: % CD3+ CD4+ IFN-γ+ divided by % CD3+ CD4+ IL-4+ T cells; for Cytotoxic CD8 to Treg ratio: % CD3+ CD8+ IFN-γ+ divided by % CD3+ CD4+ CD25+ Foxp3+ cells
Summary of the method: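 PBMCs were taken at C1D1 0 and 4 h, C1D2 0 h, and C1D8 0 and 4 h, then isolated from heparinised blood on Ficoll 1077. Cells were held 4–5 h at 37°C in T cell medium with protein transport inhibitor, Fc-blocked 15 min on ice, and given fixable viability dye 30 min at 4°C. Surface staining, fix/perm and intracellular staining followed, then flow cytometry. Th1:Th2 = %CD3+CD4+IFN-γ+ / %CD3+CD4+IL-4+. CD8:Treg = %CD3+CD8+IFN-γ+ / %CD3+CD4+CD25+FoxP3+.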

[8] = three weeks after the last administration; range: 0.52-4.0; no reference given; cited from earlier work
[9] = tested on: glioma cancer cells; conditions: read-out: direct IC50 of glioma cancer cells; cited from earlier work
[10] = tested on: p-STAT3 (Y705) in PBMCs; assay: Intracellular p-STAT3 staining of patient PBMCs by flow cytometry; type: in vivo, human
Summary of the method: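 Blood was processed at once because the p-STAT3 signal decays ex vivo. Ficoll-isolated PBMCs (6 × 10^6 in PBS) were fixed in 2% paraformaldehyde (final) for 10 min at 37°C, then permeabilised in ice-cold 90% methanol for 30 min. Staining was PE-anti-p-STAT3 (Y705) for 1 h at RT, in duplicate wells, with duplicate isotype-control wells and one unstained well. Duplicate specimens were run in parallel. Read-out was % p-STAT3+ PBMCs by flow cytometry versus baseline (0 h); paired t-test.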

[11] = tested on: GL261 glioma model; conditions: cited from earlier work
[12] = PK of WP1066 in human plasma; type: in vivo; conditions: 1-8 mg/kg oral
[13] = tested on: recurrent glioblastoma (GBM); assay: Clinical outcome: PFS, OS, MRI response; type: in vivo, human
Summary of the method: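 Oral dosing as weight-based powder reconstituted into a liquid suspension just before intake, BID on Mon/Wed/Fri for 2 weeks of each 28-day cycle, for up to 12 cycles or until progression. MRI at baseline, then about every 2–3 months, scored by iRANO on FLAIR and post-contrast T1WI. Intention-to-treat population. Kaplan–Meier estimates of PFS and OS, with OS counted from initial diagnosis.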

[14] = count in enrolled patient population (n = 8), all dose levels
[15] = sum over all toxicities, enrolled patient population (n = 8)
[16] = 1 mg/kg, C1D1 0 h (baseline before first dose)
[17] = 2 mg/kg, C1D1 0 h (baseline before first dose)
[18] = 4 mg/kg, C1D1 0 h (baseline before first dose)
[19] = 8 mg/kg, C1D1 0 h (baseline before first dose)

C[C@H](NC(=O)/C(C#N)=C/c1cccc(Br)n1)c1ccccc1 [WP1066]
oral bioavailability ([1]; methylcellulose-based oral nanoparticle formulation): approximately 30% | mean peak plasma concentration ([1]; preclinical dose of 40 mg/kg): 4.31 µM | increase in median survival time [2]: 55.5% | animals surviving long term [3]: 80% | hematological events such as thrombocytopenia or lymphopenia ([4]; 8 patients, 1-8 mg/kg): no significant hematological events | treatment-related deaths ([4]; 8 patients, 1-8 mg/kg): No treatment-related deaths occurred | patients with the most common adverse event, grade 1 nausea and diarrhea ([4]; 8 patients, all dose levels): 50% | Alanine aminotransferase increased, Grade 1 [4, 14]: 1 | Alanine aminotransferase increased, Grade 2 [4, 14]: 1 | Cardiac disorders, other-sinus rhythm probable left atrial enlargement, Grade 1 [4, 14]: 1 | Cholesterol high, Grade 1 [4, 14]: 1 | Creatinine increase, Grade 1 [4, 14]: 1 | Diarrhea, Grade 1 [4, 14]: 4 | Diarrhea, Grade 2 [4, 14]: 1 | Gastrointestinal disturbance, Grade 1 [4, 14]: 1 | Heartburn, Grade 1 [4, 14]: 1 | Lymphocyte count decrease, Grade 1 [4, 14]: 1 | Lymphocyte count decrease, Grade 2 [4, 14]: 3 | Lymphocyte count decrease, Grade 3 [4, 14]: 0 | Lymphocyte count decrease, Grade 4 [4, 14]: 0 | Lymphocyte count decrease, Grade 5 [4, 14]: 0 | Nausea, Grade 1 [4, 14]: 4 | Neutrophil count decreased, Grade 1 [4, 14]: 2 | Neutrophil count decreased, Grade 2 [4, 14]: 0 | Neutrophil count decreased, Grade 3 [4, 14]: 0 | Neutrophil count decreased, Grade 4 [4, 14]: 0 | Neutrophil count decreased, Grade 5 [4, 14]: 0 | Platelet count decrease, Grade 1 [4, 14]: 1 | Platelet count decrease, Grade 2 [4, 14]: 0 | Platelet count decrease, Grade 3 [4, 14]: 0 | Platelet count decrease, Grade 4 [4, 14]: 0 | Platelet count decrease, Grade 5 [4, 14]: 0 | Vomiting, Grade 1 [4, 14]: 1 | White blood cell decrease, Grade 1 [4, 14]: 3 | White blood cell decrease, Grade 2 [4, 14]: 1 | White blood cell decrease, Grade 3 [4, 14]: 0 | White blood cell decrease, Grade 4 [4, 14]: 0 | White blood cell decrease, Grade 5 [4, 14]: 0 | tolerability of the oral formulation ([4]; dose level 4 (8 mg/kg), all three subjects): oral aversion to the formulation | Total toxicities, Grade 2 [4, 15]: 6 | Total toxicities, Grade 3 [4, 15]: 0 | Total toxicities, Grade 4 [4, 15]: 0 | Total toxicities, Grade 5 [4, 15]: 0 | concentration at which immune modulatory effects start [5]: around 0.1 μM | mean concentration within the brain ([6]; at 15 min): 162 µM | mean concentration within the brain ([6]; at 6 h): 6 µM | % IFN-γ+ CD8 T cells [7, 16]: 8.3% | % of FoxP3 Tregs [7, 16]: 6.9% | Th1 to Th2 ratio ([7]; 1 mg/kg, C1D1 0 h (baseline)): 0.3 | Cytotoxic CD8 to Treg ratio ([7]; 1 mg/kg, C1D1 0 h (baseline)): 1.2 | % IFN-γ+ CD8 T cells ([7]; 1 mg/kg, C1D8 4 h): 45.3% | % of FoxP3 Tregs ([7]; 1 mg/kg, C1D8 4 h): 3.9% | Th1 to Th2 ratio ([7]; 1 mg/kg, C1D8 4 h): 1.0 | Cytotoxic CD8 to Treg ratio ([7]; 1 mg/kg, C1D8 4 h): 11.7 | % IFN-γ+ CD8 T cells [7, 17]: 8.8% | % of FoxP3 Tregs [7, 17]: 8.8% | % IFN-γ+ CD8 T cells ([7]; 2 mg/kg, C1D8 4 h): 7.0% | % of FoxP3 Tregs ([7]; 2 mg/kg, C1D8 4 h): 7.6% | Th1 to Th2 ratio ([7]; 2 mg/kg, C1D8 4 h): 0.5 | Cytotoxic CD8 to Treg ratio ([7]; 2 mg/kg, C1D8 4 h): 0.9 | % IFN-γ+ CD8 T cells [7, 18]: 4.6% and 0.9% and 4.0% | % of FoxP3 Tregs [7, 18]: 5.3^§ % and 4.9% and 4.0% | % of FoxP3 Tregs ([7]; 4 mg/kg, C1D8 4 h): 8.4% and 5.9% | % IFN-γ+ CD8 T cells [7, 19]: 27.4% and 31.7% | % of FoxP3 Tregs [7, 19]: 3.7% and 2.4% and 6.9% | Cytotoxic CD8 to Treg ratio ([7]; 8 mg/kg, C1D1 0 h (baseline)): 7.4 and 4.6 | % IFN-γ+ CD8 T cells ([7]; 8 mg/kg, C1D8 4 h): 3.6% and 0.1% | % of FoxP3 Tregs ([7]; 8 mg/kg, C1D8 4 h): 5.4% and 2.1% and 5.8% | Th1 to Th2 ratio ([7]; 8 mg/kg, C1D8 4 h): 2.4 and 1.8 | FoxP3+ Tregs in PBMCs versus baseline ([7]; after 172 h of treatment): not significantly altered | concentration within orthotopic brain tumors [8]: 2.3 µM | IC50 [9]: 2 to 5 µM | % of p-STAT3+ PBMC [10, 16]: 39.9% | % of p-STAT3+ PBMC ([10]; 1 mg/kg, C1D1 4 h): 33.4% | % of p-STAT3+ PBMC ([10]; 1 mg/kg, C1D2 0 h): 31.8% | % of p-STAT3+ PBMC ([10]; 1 mg/kg, C1D8 0 h): 19.3% | % of p-STAT3+ PBMC ([10]; 1 mg/kg, C1D8 4 h): 15.7% | % of p-STAT3+ PBMC [10, 17]: 38.1% | % of p-STAT3+ PBMC ([10]; 2 mg/kg, C1D1 4 h): 33.8% | % of p-STAT3+ PBMC ([10]; 2 mg/kg, C1D2 0 h): 31.5% | % of p-STAT3+ PBMC ([10]; 2 mg/kg, C1D8 0 h): 27.6% | % of p-STAT3+ PBMC ([10]; 2 mg/kg, C1D8 4 h): 34.8% | % of p-STAT3+ PBMC [10, 18]: 35.0% and 27.8% and 35.9% | % of p-STAT3+ PBMC ([10]; 4 mg/kg, C1D1 4 h): 28.2% and 30.9% and 36.0% | % of p-STAT3+ PBMC ([10]; 4 mg/kg, C1D2 0 h): 26.9% and 29.7% and 45.8% | % of p-STAT3+ PBMC ([10]; 4 mg/kg, C1D8 0 h): 37.7% and 27.3% | % of p-STAT3+ PBMC ([10]; 4 mg/kg, C1D8 4 h): 22.7% and 21.1% and 35.3% | lowest dose with p-STAT3 suppression in peripheral blood (PBMCs) ([10]; oral BID, longitudinal administration): 1 mg/kg | therapeutic effect in combination with radiation therapy ([11]; GL261 glioma model, lost in immune-incompetent animals): long-term survivors and enhanced median survival time relative to monotherapy | therapeutic effect as monotherapy ([11]; preclinical murine studies, 60 mg/kg): failed to demonstrate any therapeutic effect | dose dependence of Cmax [12]: dose dependent increase in the Cmax | 6-month PFS (PFS6) rate ([13]; 8 patients): 0% | longest response duration ([13]; 8 patients): exceeded 3.25 months | estimated 1-year OS rate ([13]; Kaplan-Meier, 8 patients): 100% | median overall survival (OS) ([13]; from the time of the initial diagnosis, 95% CI: 22.5 months-NA months): 25 months | Survival weeks ([13]; individual patient at 1 mg/kg): Alive | Survival weeks ([13]; individual patient at 2 mg/kg): 65 weeks | Survival weeks ([13]; individual patients at 4 mg/kg, 4 mg/kg): 108 weeks and 109 weeks and 194 weeks | Survival weeks ([13]; individual patients at 8 mg/kg, 8 mg/kg): 115 weeks and 98 weeks and Alive
